Experimental data: publication PMC4750707 (Antimicrobial Agents and Chemotherapy, 2016)
In brackets after ≈: the same amount, converted by molar mass.

Legend:
H. influenzae PBP5 = H. influenzae PBP5 (Haemophilus influenzae, UniProt P44466); experiment: PBP competition assay with Bocillin FL; format: binding
Outline: (§1)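 H. influenzae Rd grown in supplemented BHI at 35°C (A600 0.6–0.7). Cells in KPN buffer (20 mM K-phosphate, 140 mM NaCl, pH 7.5), lysozyme-treated 30 min, French-pressed; membranes at 150,000 × g. Used 100–120 μg membrane protein. Test compound 10 min at 30°C, then Bocillin FL 100 μM final for 20 min. Gel fluorescence band volumes; IC50 from three assays of six concentrations.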

S. aureus = experiment: Broth microdilution MIC; format: cell-based; settings: Staphylococcus aureus, ATCC29213
Outline: (§2)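 MICs by CLSI broth microdilution in cation-adjusted Mueller-Hinton broth. Strains grown in BHI broth at 35°C: E. coli K-12, P. aeruginosa 1771 and S. aureus ATCC 29213. H. influenzae Rd grown in BHI with Haemophilus test medium supplement (hemin and β-NAD, 15 μg/ml each).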

S. aureus PBP4 = biological target: T1, S. aureus PBP4 (Staphylococcus aureus, UniProt P72355); experiment: PBP competition assay with Bocillin FL; format: binding
T1 sequence (P72355 25-431): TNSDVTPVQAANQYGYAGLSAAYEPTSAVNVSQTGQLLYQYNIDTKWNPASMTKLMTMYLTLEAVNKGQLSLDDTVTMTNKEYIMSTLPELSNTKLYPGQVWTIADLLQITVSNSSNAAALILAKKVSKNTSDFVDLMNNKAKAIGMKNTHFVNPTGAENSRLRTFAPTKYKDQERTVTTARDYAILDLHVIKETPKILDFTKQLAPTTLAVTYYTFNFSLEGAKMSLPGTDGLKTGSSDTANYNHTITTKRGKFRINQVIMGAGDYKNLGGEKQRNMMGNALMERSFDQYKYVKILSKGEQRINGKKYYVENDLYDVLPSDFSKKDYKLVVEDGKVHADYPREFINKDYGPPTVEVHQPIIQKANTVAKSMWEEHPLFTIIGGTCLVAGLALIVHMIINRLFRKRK

E. coli PBP4 = E. coli PBP4 (Escherichia coli, UniProt P24228); experiment: PBP competition assay with Bocillin FL; format: binding
Outline: (§3)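 E. coli K-12 or P. aeruginosa 1771 grown in BHI at 35°C to A600 ~1.5. Cells in 50 mM phosphate pH 7.0 were French-pressed; membranes pelleted at 150,000 × g. Membranes (10–20 μg protein) were pre-incubated with test compound 10 min at 30°C, then Bocillin FL (100 μM final) 20 min. SDS-PAGE, fluorescence scan. IC50 in μg/ml from ≥8 concentrations versus no-drug control.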

S. aureus PBP2 = S. aureus PBP2 (Staphylococcus aureus, UniProt Q9R744); experiment: PBP competition assay with Bocillin FL; format: binding
Outline: (§4)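 S. aureus ATCC 29213 membranes were prepared in KPN buffer pH 7.5. Lysis used lysostaphin 400 μg/ml for 1 h at 37°C plus protease inhibitors, DNase and RNase, then French press. Membranes (10–20 μg protein) received test compound for 10 min at 30°C, then Bocillin FL 100 μM final for 20 min. SDS-PAGE band volumes; IC50 from three assays of six concentrations versus no-drug control.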

P. aeruginosa PBP1a = P. aeruginosa PBP1a (Pseudomonas aeruginosa, UniProt Q07806); experiment: PBP competition assay with Bocillin FL; format: binding
Outline: as §3

E. coli PBP5/6 = experiment: PBP competition assay with Bocillin FL; format: binding, Escherichia coli; settings: E. coli K-12 membranes; Bocillin FL 100 μM
Outline: as §3

S. aureus PBP3 = S. aureus PBP3 (Staphylococcus aureus, UniProt Q9XDB3); experiment: PBP competition assay with Bocillin FL; format: binding
Outline: as §4

S. pneumoniae PBP1a/b = experiment: PBP competition assay with Bocillin FL; format: binding, Streptococcus pneumoniae; settings: S. pneumoniae R6 membranes; Bocillin FL 100 μM
Outline: (§5)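 S. pneumoniae R6 was grown on blood agar at 37°C under 5% CO2, then in BHI with agitation to A600 ~1.0. Cells in KPN buffer pH 7.5 were lysozyme-treated and French-pressed; membranes (30–40 μg protein) were used. Test compound 10 min at 30°C, then Bocillin FL 100 μM final for 20 min. SDS-PAGE fluorescence; IC50 from three assays of six concentrations.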

H. influenzae PBP2 = H. influenzae PBP2 (Haemophilus influenzae, UniProt P44469); experiment: PBP competition assay with Bocillin FL; format: binding
Outline: as §1

S. pneumoniae PBP2a/b = experiment: PBP competition assay with Bocillin FL; format: binding, Streptococcus pneumoniae; settings: S. pneumoniae R6 membranes; Bocillin FL 100 μM
Outline: as §5

P. aeruginosa = experiment: Broth microdilution MIC; format: cell-based; settings: Pseudomonas aeruginosa
Outline: as §2

E. coli = experiment: Broth microdilution MIC; format: cell-based; settings: Escherichia coli
Outline: as §2

P. aeruginosa PBP3 = P. aeruginosa PBP3 (Pseudomonas aeruginosa, UniProt G3XD46); experiment: PBP competition assay with Bocillin FL; format: binding
E. coli PBP1a = biological target: T2, E. coli PBP1a (Escherichia coli, UniProt P02918); experiment: PBP competition assay with Bocillin FL; format: binding
T2 sequence (P02918 1-850): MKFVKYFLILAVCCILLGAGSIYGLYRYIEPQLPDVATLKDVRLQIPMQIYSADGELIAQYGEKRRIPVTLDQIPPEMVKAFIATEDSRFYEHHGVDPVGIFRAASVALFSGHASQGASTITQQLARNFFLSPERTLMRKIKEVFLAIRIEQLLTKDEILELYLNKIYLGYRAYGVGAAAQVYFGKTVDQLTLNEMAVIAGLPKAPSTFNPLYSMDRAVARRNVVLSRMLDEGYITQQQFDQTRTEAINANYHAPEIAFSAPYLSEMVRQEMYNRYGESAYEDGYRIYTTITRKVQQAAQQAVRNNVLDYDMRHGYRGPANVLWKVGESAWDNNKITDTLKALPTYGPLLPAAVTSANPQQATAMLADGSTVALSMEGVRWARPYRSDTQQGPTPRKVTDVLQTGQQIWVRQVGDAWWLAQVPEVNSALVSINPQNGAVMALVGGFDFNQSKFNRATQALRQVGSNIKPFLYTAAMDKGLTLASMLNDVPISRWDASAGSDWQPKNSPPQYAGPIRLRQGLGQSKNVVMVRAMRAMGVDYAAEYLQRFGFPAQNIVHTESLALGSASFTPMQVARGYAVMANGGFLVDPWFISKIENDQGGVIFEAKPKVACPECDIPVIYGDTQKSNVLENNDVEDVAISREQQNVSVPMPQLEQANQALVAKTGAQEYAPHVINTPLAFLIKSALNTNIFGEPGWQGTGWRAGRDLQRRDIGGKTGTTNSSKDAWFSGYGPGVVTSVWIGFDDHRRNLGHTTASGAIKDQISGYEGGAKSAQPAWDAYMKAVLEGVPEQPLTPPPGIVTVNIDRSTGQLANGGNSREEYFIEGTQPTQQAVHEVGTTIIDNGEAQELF
Outline: as §3

Row | SMILES | IC50 (H. influenzae PBP5) [µM] | MIC (S. aureus) [µg/mL] | IC50 (S. aureus PBP4) [µM] | IC50 (E. coli PBP4) [µM] | IC50 (S. aureus PBP2) [µM] | IC50 (P. aeruginosa PBP1a) [µM] | Relative binding (IC50) for PBP 5/6 (E. coli PBP5/6) [µg/mL] | IC50 (S. aureus PBP3) [µM] | Relative binding (IC50) for PBP 1a/b (S. pneumoniae PBP1a/b) [µg/mL] | IC50 (H. influenzae PBP2) [µM] | Relative binding (IC50) for PBP 2a/b (S. pneumoniae PBP2a/b) [µg/mL] | MIC (P. aeruginosa) [µg/mL] | MIC (E. coli) [µg/mL] | IC50 (P. aeruginosa PBP3) [µM] | IC50 (E. coli PBP1a) [µM] | Binding to S. aureus PBP4 revealed by reduction of Bocillin FL labeling (S. aureus PBP4; S. aureus membranes, in presence of avibactam fixed at 4 μg/ml)
1 | NC(=O)[C@@H]1CC[C@@H]2CN1C(=O)N2OS(=O)(=O)O [AVI, avibactam] | > 121 | 256 (≈ 965 µM) | > 965 | > 49 | 192 | > 49 | >13 | 588 | >64 | 11.3 | >64 | > 128 | 8 (≈ 30.2 µM) | 6.79 | > 49 | 
2 | CC(C)(O/N=C(\C(=O)N[C@@H]1C(=O)N2C(C(=O)[O-])=C(C[n+]3ccccc3)CS[C@H]12)c1csc(N)n1)C(=O)O [CAZ, ceftazidime] |  | 16 (≈ 29.3 µM) | > 14.6 | > 45.7 | 1.28 | 0.348 | >25 | > 14.6 |  |  |  | 4 (≈ 7.32 µM) | 0.5 (≈ 0.915 µM) | 0.0732 | 27.4 | affinity for PBP4 was much lower
3 | CC1(C)S[C@@H]2[C@H](/N=C/N3CCCCCC3)C(=O)N2[C@H]1C(=O)O [MEC, amdinocillin] |  |  |  | > 39.9 |  | > 39.9 |  |  |  |  |  |  | 0.06 to 0.1 (≈ 0.184 to 0.307 µM) |  | > 39.9 | 
